Laboratory results published in ChEMBL document CHEMBL4311987, “Discovery of novel allosteric site and covalent inhibitors of FBPase with potent hypoglycemic effects” (Eur J Med Chem, 2019).
Activity calls are given as the source filed them. The rule behind the calls is not given here.

Key:
[1] = species: Homo sapiens; assay: Selectivity index, ratio of IC50 for human FBPase C128S mutant expressed in Escherichia coli BL21 (DE3) to IC50 for human FBPase expressed in Escherichia coli BL21 (DE3)
Method in brief: (§1)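 IC50 values for each FBPase point mutant and for wild-type human FBPase came from the same malachite-green assay. The index is mutant IC50 divided by wild-type IC50.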

[2] = tested on: Hepatocyte; assay: Inhibition of glucose production in C57BLKS rat Primary hepatocytes incubated for 3 hrs by glucose assay kit method; format: functional, cell-based
Method in brief: (§2)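 Rat primary hepatocytes cultured overnight in DMEM/10% FBS, then pretreated with compounds for 3 h in fresh medium. Switched to glucose-free DMEM with 2 mM sodium pyruvate, 20 mM sodium lactate and compound for 3 h. Medium glucose measured with a kit and normalized to BCA protein. Pathological arm adds 1 µM dexamethasone plus 200 µM cAMP for 3 h. Means ± SEM, n=4.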

[3] = tested on: Hepatocyte; assay: Inhibition of glucose production in C57BLKS rat Primary hepatocytes at 400 uM incubated for 3 hrs by glucose assay kit method relative to control; format: functional; method in brief: as §2
[4] = tested on: Hepatocyte; assay: Inhibition of glucose production in cAMP and Dex pre-treated C57BLKS rat Primary hepatocytes incubated for 3 hrs by glucose assay kit method; format: functional, cell-based; method in brief: as §2
[5] = tested on: Hepatocyte; assay: Inhibition of glucose production in cAMP and Dex pre-treated C57BLKS rat Primary hepatocytes at 100 uM incubated for 3 hrs by glucose assay kit method; format: functional; method in brief: as §2
[6] = tested on: Hepatocyte; assay: Inhibition of lipid accumulation in C57BLKS rat Primary hepatocytes assessed as reduction in insulin and glucose-induced TC level incubated for 24 hrs; format: functional, cell-based
Method in brief: (§3)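 After overnight culture in DMEM, rat primary hepatocytes pretreated with compounds, then held in 25 mM glucose plus 500 nM insulin for 24 h to induce lipid accumulation. Triglyceride and total cholesterol measured with assay kits and normalized to BCA protein. Means ± SEM of four independent experiments.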

[7] = tested on: Hepatocyte; assay: Inhibition of lipid accumulation in C57BLKS rat Primary hepatocytes assessed as reduction in insulin and glucose-induced TG level at 10 uM incubated for 24 hrs; format: functional, cell-based; method in brief: as §3
[8] = tested on: Hepatocyte; assay: Inhibition of lipid accumulation in C57BLKS rat Primary hepatocytes assessed as reduction in insulin and glucose-induced TG level at 100 uM incubated for 24 hrs; format: functional, cell-based; method in brief: as §3
[9] = Cytotoxicity against C57BLKS rat Primary hepatocytes assessed as cell viability incubated for 6 hrs by SRB assay; format: cell-based, Hepatocyte; conditions: read-out: Activity
Method in brief: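 Rat primary hepatocytes under physiological conditions exposed to compounds for 6 h. Viability read by sulforhodamine B staining. Means ± SEM of four independent experiments.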

[10] = Acute toxicity in C57BL/6 mouse assessed as mortality at 600 mg/kg, po observed for 14 days; format: organism-based; conditions: in vivo, 336 h
Method in brief: (§4)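 Sixteen male C57BL/6 mice, 8 weeks old, were randomised into two groups. Each group got a single oral dose on day 1, either vehicle or 600 mg/kg. Animals were watched for 14 days for mortality, body-weight loss and allergic reactions, against controls.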

[11] = Acute toxicity in C57BL/6 mouse assessed as weight loss at 600 mg/kg, po observed for 14 days; format: organism-based; conditions: in vivo, 336 h; method in brief: as §4
[12] = Acute toxicity in C57BL/6 mouse assessed as allergic action at 600 mg/kg, po observed for 14 days; format: organism-based; conditions: in vivo, 336 h; method in brief: as §4
[13] = tested on: Hepatocyte; assay: Inhibition of lipid accumulation in C57BLKS rat Primary hepatocytes assessed as reduction in insulin and glucose-induced TC level at 10 uM incubated for 24 hrs; format: functional, cell-based; method in brief: as §3
[14] = tested on: Hepatocyte; assay: Cytotoxicity against C57BLKS rat Primary hepatocytes assessed as cell viability by measuring cellular protein level at 10 to 300 uM by bicinchoninic acid method; format: cell-based
Method in brief: (§5)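 Primary hepatocytes isolated from rat, cultured overnight in DMEM with 10% FBS, then exposed to compounds. Cellular protein per group measured by bicinchoninic acid (BCA) method as a viability control. The same protein values serve to normalize glucose, TG and TC contents. Pathological stimulation where applicable: 1 µM dexamethasone plus 200 µM cAMP, or 25 mM glucose plus 500 nM insulin for 24 h. Means ± SEM, four independent experiments.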

[15] = tested on: Hepatocyte; assay: Cytotoxicity against C57BLKS rat Primary hepatocytes assessed as cell viability by measuring cellular protein level at 25 to 100 uM in presence of insulin and glucose by bicinchoninic acid method; format: cell-based; method in brief: as §5
[16] = species: Homo sapiens; assay: Selectivity index, ratio of IC50 for human FBPase D127A mutant expressed in Escherichia coli BL21 (DE3) to IC50 for human FBPase expressed in Escherichia coli BL21 (DE3); method in brief: as §1
[17] = target: Fructose-1,6-bisphosphatase 1 (Homo sapiens, UniProt P09467, D128A); assay: Inhibition of human FBPase D127A mutant expressed in Escherichia coli BL21 (DE3) using FBP as substrate incubated for 5 mins by malachite green dye based spectrophotometry
Method in brief: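 Recombinant human FBPase (wild type or point mutants) was expressed in E. coli BL21 (DE3), purified and stored in 50% glycerol at -20 °C. Reactions ran 5 min at 37 °C, and released phosphate was read by malachite green.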

[18] = target: T1, Fructose-1,6-bisphosphatase 1 (Homo sapiens) (UniProt P09467); assay: Competitive inhibition of human FBPase expressed in Escherichia coli BL21 (DE3) using FBP as substrate incubated for 5 mins in presence of Mg2+ by malachite green dye based spectrophotometry
T1 sequence (whole entry): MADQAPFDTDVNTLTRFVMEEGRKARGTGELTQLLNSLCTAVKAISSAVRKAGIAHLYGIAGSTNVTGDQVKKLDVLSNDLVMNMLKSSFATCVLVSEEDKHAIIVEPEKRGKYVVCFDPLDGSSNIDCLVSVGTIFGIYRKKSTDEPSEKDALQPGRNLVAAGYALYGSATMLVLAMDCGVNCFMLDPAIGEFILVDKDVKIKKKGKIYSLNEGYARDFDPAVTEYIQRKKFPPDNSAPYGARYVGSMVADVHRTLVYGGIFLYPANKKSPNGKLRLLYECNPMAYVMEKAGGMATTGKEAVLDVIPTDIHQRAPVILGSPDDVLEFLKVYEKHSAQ
Method in brief: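 Malachite-green phosphate readout of human FBPase (300 nM, E. coli-expressed) in 50 mM Tris-HCl pH 7.4 with 0.4 mM FBP, 5 min at 37 °C. Compound concentration was varied at fixed Mg2+ levels, with Mg2+ raised from 1 mM to 10 mM, to assess competition with Mg2+.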

[19] = target: T1, Fructose-1,6-bisphosphatase 1 (Homo sapiens); assay: Inhibition of human FBPase expressed in Escherichia coli BL21 (DE3) at 10 times of IC50 using FBP as substrate incubated for 30 to 180 mins mins by malachite green dye based spectrophotometry
Method in brief: (§6)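 Activity was started with 0.4 mM FBP and 0.8 mM Mg2+. Reactions were stopped with 1 M perchloric acid at 30, 60, 90, 120, 150 and 180 min, and phosphate was then detected by malachite green.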

[20] = target: T1, Fructose-1,6-bisphosphatase 1 (Homo sapiens); assay: Reversible inhibition of human FBPase expressed in Escherichia coli BL21 (DE3) at 20 times diluted IC50 using FBP as substrate preincubated for 30 to 180 mins followed by 20 fold compound dilution by malachite green dye based spectrophotometry; method in brief: as §6
[21] = target: T1, Fructose-1,6-bisphosphatase 1 (Homo sapiens); assay: Binding affinity to human FBPase expressed in Escherichia coli BL21 (DE3) incubated for 2 hrs by LC-MS analysis
[22] = target: T2, Fructose-1,6-bisphosphatase 1 (Homo sapiens, UniProt P09467); assay: Binding affinity to human FBPase expressed in Escherichia coli BL21 (DE3) assessed as dissociation constant at 100 uM by UV-visible spectroscopy
T2 sequence (P09467 whole entry): T1 sequence (whole entry)

Fructose-1,6-bisphosphatase 1 (Homo sapiens, UniProt P09467, D128A), sequence (P09467 2-338 D128A limits assumed): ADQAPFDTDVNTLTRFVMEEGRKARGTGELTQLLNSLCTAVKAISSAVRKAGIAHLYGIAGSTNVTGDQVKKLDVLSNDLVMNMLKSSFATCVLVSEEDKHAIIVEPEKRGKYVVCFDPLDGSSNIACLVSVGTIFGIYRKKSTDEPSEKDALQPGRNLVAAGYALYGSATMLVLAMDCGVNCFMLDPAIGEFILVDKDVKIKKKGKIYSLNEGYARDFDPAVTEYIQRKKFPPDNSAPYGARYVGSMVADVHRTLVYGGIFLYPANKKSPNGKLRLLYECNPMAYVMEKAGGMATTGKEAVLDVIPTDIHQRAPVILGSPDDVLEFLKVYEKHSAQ

Compound | Ratio IC50 [1] | Ratio IC50 [16] | IC50 [17] [µM] | inhibition [18] | inhibition [19] [%] | inhibition [20] | Activity [21] | further results
CCOC(=O)C(C)(C)Oc1ccc(F)c(/C=C/[N+](=O)[O-])c1 | > 820 | – | – | – | – | – | – | inhibition [2]: Dose-dependent effect; inhibition at 400 µM [3]: 90%; inhibition [4]: Dose-dependent effect; inhibition at 100 µM [5]: 95%; inhibition [6]: Dose-dependent effect; inhibition [7]: Active; inhibition [8]: inactive; viability at 6 h [9]: > 80%; Activity [10]: Non-Toxic; Activity [11]: Non-Toxic; Activity [12]: Non-Toxic; inhibition [13]: Active; Activity [14]: Non-Toxic; Activity [15]: Non-Toxic
O=[N+]([O-])/C=C/c1cccc(F)c1 | > 1010 | 13 | 4 | Active | 100 | Active | Active | –
N#Cc1ccc(/C=C/[N+](=O)[O-])cc1 | > 1000 | 5.7 | 2 | Active | 100 | Active | Active | Kd [22]: 54 µM
